Hits are enriched below; roughly 11% of the tested compounds scored in any of these assays.
M1 ag = M1 muscarinic receptor agonists, primary screen, CHO-M1 cells, Fluo-4 calcium, agonist mode. actives 3% (n = 64,000). B-score at 10 µM. Fluo-4 calcium fluorescence; stronger effect = higher value. Muscarinic acetylcholine receptor M1;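 active = fluorescence rise, raw or as B-score row- and column-corrected plate score, outside the 99.7% band of its plate's samples, either direction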
D1 allo mod = D1 CRE-luciferase signal change, two-sided – cell-based, HEK293 D1, dopamine EC30, D1 allosteric modulator project, primary screen; D(1A) dopamine receptor (Homo sapiens), P21728; dopamine EC30 potentiation; actives deviate in either direction; B-score at 10 µM; actives 5.9% (n = 58,000); AID 641, 2007;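 active = luminescence count or its row- and column-corrected plate score outside the 99.7% band of the plate's sample wells, on either side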
S1P3 agonist = human S1P3 receptor agonists, primary screen, cell-based, primary and confirmation, NFAT-BLA reporter. Sphingosine 1-phosphate receptor 3 (Homo sapiens), Q99500. S1P3 NFAT-BLA reporter cells, agonism, FRET ratio; relative to 1 µM S1P, basal subtracted. activation, % at 4.5 µM. actives 0.1% (n = 60,000). AID 373, 2006;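 active = activation above the screen-wide mean plus 3 SD, cut at about 4.5% in these data, passing the limit was not always enough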
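material = human S1P3 NFAT-BLA reporter CHO cells | schedule = 4 h compound at 37 °C, 2 h substrate at RT | measured by = fluorescent BLA substrate, ex 405 nm, em 460/535 nm ratio | controls = 1 µM S1P reference | replication = primary once, confirmation triplicate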
S1P1 ag-PAM = S1P1 agonists and agonism potentiators, primary screen, cell-based, primary and confirmation screens, CRE-bla reporter; activation, % at 9.5 µM; Sphingosine 1-phosphate receptor 1 (Homo sapiens), P21453; AID 449, 2006; actives 0.57% (n = 56,000); S1P1 CRE-bla cells, forskolin, beta-lactamase FRET, potentiator mode; S1P1 agonist co-added at EC20, 2 nM; 100% = saturating reference agonist, 0% = basal;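 active = activation above a cutoff set at the mean activation of all tested compounds plus 3 SD, cut at about 54% in these data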;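 note: forskolin at 4 µM as EC80 and the EC20 agonist is SEW2871; 100% = SEW2871 at its EC100 plus forskolin at EC80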
Target sequence (P21453 whole entry, looked up): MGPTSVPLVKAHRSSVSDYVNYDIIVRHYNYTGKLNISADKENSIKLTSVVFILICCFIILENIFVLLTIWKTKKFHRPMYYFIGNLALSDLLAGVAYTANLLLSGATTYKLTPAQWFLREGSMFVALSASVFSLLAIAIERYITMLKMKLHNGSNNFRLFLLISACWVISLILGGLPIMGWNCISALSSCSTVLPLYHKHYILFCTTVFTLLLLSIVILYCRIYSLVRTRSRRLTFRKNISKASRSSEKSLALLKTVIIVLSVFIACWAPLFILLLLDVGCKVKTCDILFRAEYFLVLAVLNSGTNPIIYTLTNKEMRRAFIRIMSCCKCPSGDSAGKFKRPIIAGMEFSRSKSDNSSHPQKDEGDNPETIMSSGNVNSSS
M1 antag = antagonists of rat M1 muscarinic receptor. Muscarinic acetylcholine receptor M1 (Rattus norvegicus), P08482. CHO-M1 cells, Fluo-4 calcium, ACh EC80 antagonist mode; stronger effect = lower value. B-score at 10 µM. actives 3.4% (n = 64,000). AID 628, 2007;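 active = calcium fluorescence response, raw or row-and-column corrected B-score, differing from the plate sample mean either way at a set confidence level, mostly lower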
M1 agonist conf = rat M1 muscarinic receptor agonists, confirmation, CHO-M1 cells, Fluo-4 calcium, duplicate retest; Fluo-4 calcium fluorescence, agonist mode; actives lie on both sides; fluorescence change (max-min) at 10 µM; AID 1488, 2009; shares compounds with M1 ag; actives 19% (n = 1,700);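 active = fluorescence change differs from the solvent-only DMSO control mean at a set confidence level in both duplicate runs; inconclusive = differs from solvent-only control mean in just one of two runs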;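 note: an EC20 dose of acetylcholine follows compound addition during the same imaging run; raw fluorescence intensity difference in instrument units with no normalization to controls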
M4 ag counter = agonist activity at rat M4 receptor, confirmation, counter-screen for M1 allosteric modulator project, cell-based, agonist mode; shares compounds with M1 ag; CHO M4/Gqi5 cells, Fluo-4 calcium fluorescence; actives lie on both sides; fluorescence change (max-min) at 10 µM; actives 9% (n = 1,700);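 active = fluorescence change differing from the plate's solvent-only control wells at 99.7% confidence in both duplicates, whether higher or lower; inconclusive = differs from solvent controls in only one of two duplicates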
Active calls of the source: *; ? = inconclusive; . = not tested or not shown; + = active, no number.

SMILES	M1 ag	D1 allo mod	S1P3 agonist	S1P1 ag-PAM	M1 antag	M1 agonist conf	M4 ag counter
COc1ccc(Cn2c(=O)oc3ccc(C)cc32)cc1OC	13*	0.92	0	46	0.11	4.2	-29
CCOc1ccccc1CNS(=O)(=O)c1ccc2[nH]c(=O)sc2c1	0.98	-0.0013	0	10	-0.71	.	.
COc1cc(CSc2nnnn2-c2ccc(C)cc2)cc(OC)c1OC	5.8*	-0.33	-2	102*	-2.5*	3.5	?
O=C(c1ccc2c(=O)n(C3CCCC3)c(=S)[nH]c2c1)N1CCN(C2CCCCC2)CC1	0.26	0.5	0	7	-0.059	.	.
Cc1ccnc(SCC(=O)Nc2sc3c(c2C#N)CCCC3)n1	3.4*	0.006	-2	100*	-2.1	-18	?
CCCCn1nc(NC(=O)c2cccs2)c2cc3cc(OC)ccc3nc21	6.4*	-1.2	1	-1	0.39	-24	-25
CCCOCCOC(=O)C1=C(C)NC(=O)NC1c1cc(Cl)c(O)c(OC)c1 (centres undefined)	0.34	-0.19	-1	2	1	.	.
CC(C)(CC(=O)N1CCN(c2ccc(Cl)cc2)CC1)CC1=NS(=O)(=O)c2ccccc2N1	11*	.	-1	63*	-3.2*	?	-46
CCn1nc(C)c(/C=C2\CCCC3=C2OC(N)=C(C#N)C3c2c(C)nn(CC)c2C)c1C (centres undefined)	14*	0.025	-1	21	0.5	100*	?
Cc1ccc(-n2c(SCC(=O)NCC3CCCO3)nc3n[nH]c(C)c3c2=N)cc1Cl (centres undefined)	2	-0.79	0	-16	1.4	.	.
COC(=O)C1=C(C)Nc2ncnn2C1c1ccc(C)o1 (centres undefined)	8.3*	-0.096	0	-5	0.96	-31	-44
COc1ccc(-n2c(Cn3c(=O)sc4ccccc43)nnc2SCC(=O)N2CCCC2)cc1	-0.45	0.64	-1	-13	0.17	.	.
CCN(CC)P1(=O)OC(c2cc(OC)c(OC)c(OC)c2)=Nc2c1c(C)nn2-c1ccccc1 (centres undefined)	4.4*	0.25	.	.	0.43	7	-33
Cc1ccc(N2CCN(CCc3nc4cc(NC(=O)c5ccco5)ccc4n3C)CC2)cc1	.	-0.94	0	-8	.	.	.
CC(=O)N(C)c1ccc(NC(=O)c2cnn(C)c2)cc1	-0.085	0.033	.	.	-0.91	.	.
CCC(=O)N1CCN(c2nc(-c3ccccc3)c3c(c2C#N)CCCC3)CC1	0.22	.	.	.	-0.39	.	.
CCOC(=O)C1=C(C)OC(N)=C(C#N)C1c1c(C)nn(-c2ccccc2)c1Cl (centres undefined)	0.84	1.1	.	.	0.028	.	.
CCOC(=O)C1CCN(C(=O)Nc2ccc3nc(-c4ccco4)c(-c4ccco4)nc3c2)CC1	84*	-1.5	.	.	-12*	392*	?
CCc1nc(N[C@@H](Cc2c[nH]c3ccccc23)C(=O)O)c2oc3ccccc3c2n1	0.4	1.3	-1	5	0.2	.	.
O=C(Nc1ccccc1C(F)(F)F)c1cc(S(=O)(=O)N2CCOCC2)ccc1F	-0.37	-0.33	.	.	-0.014	.	.
O=C(NCc1ccco1)c1sc(=S)n2c1[nH]c(=O)c1ccccc12	12*	-0.95	.	.	-2	53	35
C=CCOC(=O)C1=C(C)OC(N)=C(C#N)C1c1c(C)nn(-c2ccccc2)c1Cl (centres undefined)	5.3*	-0.31	0	18	-0.093	?	-45
CCOC(=O)c1c(C)oc2cc(Br)c(OC(=O)N3CCOCC3)cc12	2.2	.	-2	7	0.3	.	.
CCOC(=O)CC(=O)CSc1nc(C)cc(-c2cccnc2)c1C#N	0.024	-0.65	0	-34	0.25	.	.
O=C(NCc1cccs1)C1CCCN(c2nc3ccccc3o2)C1 (centres undefined)	-0.48	-0.37	1	17	0.024	.	.
SMILES	M1 ag	D1 allo mod	S1P3 agonist	S1P1 ag-PAM	M1 antag	M1 agonist conf	M4 ag counter
COc1ccccc1N1CCN(C(=O)CCCCn2c(=O)[nH]c3ccsc3c2=O)CC1	0.28	0.17	0	-7	0.19	.	.
c1ccc(N2CCN(c3cnccn3)CC2)nc1	-0.16	.	.	.	-0.52	.	.
Cc1ccnc(SCCn2c(N3CCN(c4ccccc4)CC3)nc3c2c(=O)[nH]c(=O)n3C)n1	6.4*	-4.5*	-1	-14	0.053	-7.8	?
CCOC(=O)N1CCC(NC(=O)CCc2c(C)nc3nc(C)nn3c2C)CC1	-0.27	.	0	-32	-0.056	.	.
O=C1C2=C(Nc3ccccc3SC2c2ccco2)c2ccccc21 (centres undefined)	+	-0.76	-2	9	0.14	?	-65
COc1cccc(-c2cc(C(F)(F)F)n3ncc(C(=O)NCC4CCCO4)c3n2)c1 (centres undefined)	6.6*	-0.1	0	-6	-1.9	?	-54
CC1CCCCN1C(=O)Nc1cccc(Cl)c1 (centres undefined)	16*	0.79	0	-16	-19*	?	-59
CCOC(=O)N1CCN(S(=O)(=O)c2ccc(C)cc2)C1c1ccccc1 (centres undefined)	3.2*	-2.7	.	.	-0.46	-6.5	-14
C=CCn1c(=O)c2c(nc3n2CC(C)CN3c2cccc(OC)c2)n(C)c1=O (centres undefined)	1.9*	1.2	-1	-32	0.26	-13	?
CCC(=O)N1c2ccc(S(=O)(=O)CCC(=O)NC3CCCC3)cc2CC1C (centres undefined)	-0.23	0.13	0	-38	0.042	.	.
O=C(CN1CCOCC1)NCCNC(=O)CN1CCOCC1	4.2*	-0.68	0	-36	1	?	?
C=CCOc1c(Br)cc(CNn2nnnc2N)cc1OC	-0.56	-0.087	-1	6	-0.0082	.	.
O=C(c1cc(-c2ccncc2)nc2ccc(Cl)cc12)N1CCN(C(=O)C2CCCO2)CC1 (centres undefined)	2.9*	-0.19	-1	-9	-0.26	-29	-48
CCN(C1CCCCC1)S(=O)(=O)c1ccc(S(=O)(=O)NCc2ccncc2)cc1	3.7*	-1.3	-2	88*	-2.2*	11	-28

High-throughput results deposited in PubChem BioAssay by several laboratories.
